# Compound activity from PubChem BioAssay.
# Compounds with a hit are over-represented: about 2.7% of the library has one in this group of screens.
# SIAE primary = blocks human sialic acid acetylesterase; Q9HAT2; AID 1053197; 0.69% of 370,000 active; inhibition, % at 9.66 µM; SIAE FP-Rh probe binding, fluorescence polarization;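 active = inhibition above a cutoff: mean of compounds within the control limits plus 3 SD of those, cut at about 17% in these data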;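 note: 0% = plate median of compound wells and 100% = probe without SIAE protein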
# Target sequence (Q9HAT2 whole entry, looked up): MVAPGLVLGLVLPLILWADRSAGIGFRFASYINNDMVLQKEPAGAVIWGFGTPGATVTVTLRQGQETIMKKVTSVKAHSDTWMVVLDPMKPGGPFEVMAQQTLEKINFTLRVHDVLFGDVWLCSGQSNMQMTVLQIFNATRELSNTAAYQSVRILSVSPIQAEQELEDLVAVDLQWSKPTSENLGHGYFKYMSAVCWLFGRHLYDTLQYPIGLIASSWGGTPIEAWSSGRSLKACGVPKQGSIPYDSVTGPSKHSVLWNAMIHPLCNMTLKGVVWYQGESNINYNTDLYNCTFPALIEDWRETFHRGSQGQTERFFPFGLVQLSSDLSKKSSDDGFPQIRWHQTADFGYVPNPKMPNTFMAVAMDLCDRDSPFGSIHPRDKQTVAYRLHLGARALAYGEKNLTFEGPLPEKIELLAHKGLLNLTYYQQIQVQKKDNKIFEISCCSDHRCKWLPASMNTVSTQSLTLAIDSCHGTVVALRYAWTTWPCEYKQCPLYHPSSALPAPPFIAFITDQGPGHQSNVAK
# RBBP9 inhibitor = blocks human serine hydrolase RBBP9. O75884. recombinant RBBP9, FP-Rh probe fluorescence polarization. inhibition, % at 7.94 µM. 0.2% of 220,000 active;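 active = inhibition above the campaign mean of all tested compounds plus 3 SD, cut at about 14% in these data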;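 note: plate controls were DMSO wells with RBBP9 for no effect and wells lacking RBBP9 protein for full effect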
#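 Controls: DMSO-treated enzyme wells and wells lacking RBBP9 | Material: RBBP9 protein | Technique: Fluorescence polarization | Replication: Single well per compound, no replicates | Buffer or medium: Tris-NaCl-Pluronic buffer, pH 8.0 | Timing: 30 min compound preincubation, 45 min probe labeling, 25 °C | Read-out basis: Percent inhibition from mP, scaled between DMSO and no-protein wells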
# PRMT1 inh = inhibitors of human PRMT1. recombinant PRMT1, activity-based probe fluorescence polarization. inhibition, % at 2.79 µM. 1.3% of 370,000 active. AID 652257;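 active = inhibition above about 21% made by adding two undisclosed values, limit read from the data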
# PAD4 FP inh = blocks human protein arginine deiminase 4; recombinant PAD4, RCA probe fluorescence polarization; inhibition, % at 6.36 µM; 0.41% of 330,000 active; AID 485272;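 active = percent inhibition above a cutoff equal to the mean of all tested compounds plus 3 SD, cut at about 15% in these data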;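 note: 0% = PAD4 with RCA probe and DMSO and 100% = probe without PAD4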
# GSTO1 counter = blocks human GSTO1 in RBBP9 counter-screen. P78417. recombinant GSTO1, activity-based probe fluorescence polarization. inhibition, % at 5.96 µM. 1.1% of 300,000 active;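 active = inhibition above the campaign mean inhibition plus 3 SD, cut at about 35% in these data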;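 note: 0% = GSTO1-1 with DMSO and 100% = wells lacking GSTO1-1 enzyme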
# PRMT1 inh conf = confirmation of human PRMT1 inhibitors; 42% of 3,300 active; shares compounds with PRMT1 inh; recombinant His-PRMT1, activity-based probe fluorescence polarization; inhibition, % at 2.79 µM;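 active = mean inhibition across replicates above the hit cutoff derived for the earlier primary screen, cut at about 22% in these data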
# Active calls of the source: *; nt = not tested or not shown.
SMILES,SIAE primary,RBBP9 inhibitor,PRMT1 inh,PAD4 FP inh,GSTO1 counter,PRMT1 inh conf
Cc1cc(C)c(NC(=O)C2CCN(C(=O)c3ccco3)CC2)c(C)c1,-3,nt,6,-6,4,nt
COc1ccc2cc(C(c3nnnn3C(C)(C)C)N3CCSCC3)c(=O)[nH]c2c1 (stereo not drawn),6,-8,34*,-4,4,-6
CC(=O)C1=C(O)C(=O)N(CCc2c[nH]c3ccccc23)C1c1ccco1 (stereo not drawn),7,0,28*,-6,5,5
Cc1ccc(/C=C2/C(=O)ON=C2c2ccccc2)o1,16,1,25*,-8,18,33*
COc1cccc(COC(=O)c2ccc3c(c2)NC(=O)C(C)S3)c1OC (stereo not drawn),9,nt,-5,2,-13,nt
O=C(O)/C=C/C(=O)Nc1ccc(OC(F)(F)F)cc1Br,-5,-4,50*,3,2,5
COc1ccc(OCCn2cc(/C=N/NC(=O)c3ccncc3)c3ccccc32)cc1,12,0,-1,-6,-5,nt
O=C(N/N=C/c1ccc(OCc2ccccc2)cc1)c1ccncc1,6,-5,-4,-4,0,nt
C=CCN1CCc2nc(N)sc2CC1,3,6,61*,nt,nt,11
Cc1nc2ccc(NC3=NCCCCC3)cc2s1,4,0,61*,-3,6,37*
Cc1ccc(NS(=O)(=O)c2cc(NC(=O)c3ccc4c(c3)NC(=O)CS4)ccc2C)c(C)c1,-70,7,34*,-2,-2,23*
CCCn1cc(SCC(=O)NCc2ccco2)c2ccccc21,1,-2,6,7,4,nt
CCS(=O)(=O)c1ccc(C(=O)Nc2ccccc2)c(Cl)c1Cl,5,-9,0,-7,-6,nt
O=C(c1ccc(S(=O)(=O)Cc2ccccc2Cl)c([N+](=O)[O-])c1)N1CCN(c2ccccn2)CC1,-5,-9,8,2,-1,nt
Cc1cc(Br)cn2c(Cc3cccc(F)c3)c(-c3ccco3)nc12,-6,nt,35*,nt,nt,30*
CCn1c(N)c(C(N)=O)sc1=S,6,2,27*,-1,3,12
O=C1c2sc3nc4ccccc4n3c2C(=O)N1c1ccccc1Cl,-9,-8,0,3,2,nt
O=C(NCc1ccco1)c1cc2cc(Br)ccc2o1,-3,nt,31*,-4,7,25*
Cc1[nH]c2ccc(F)cc2c(=O)c1SC(F)(F)C(F)F,9,-2,3,-7,-1,nt
CCCCN1C=CC(=C2N=c3cccc([N+](=O)[O-])c3=N2)C=C1,2,-7,-4,-12,-1,nt
Cc1ccc(-c2cc(C(=O)O)c3cc(Br)ccc3n2)o1,-5,0,77*,8,-7,81*
O=C(CSc1ccccn1)N1CCN(c2cccc(Cl)c2)CC1,0,3,47*,-1,-5,53*
CC(=O)OCCn1c2nc(=O)[nH]c(=O)c-2nc2cc(C)c(C)cc21,20*,0,159*,nt,nt,150*
CCOc1c(OC(C)=O)ccc(/C=C2\N=C(SCC)SC2=O)c1[N+](=O)[O-],4,2,27*,4,20,7
Cc1ccc(CNC(=O)COc2ccccc2-c2ccccc2)cc1,-2,-2,0,1,-1,nt
SMILES,SIAE primary,RBBP9 inhibitor,PRMT1 inh,PAD4 FP inh,GSTO1 counter,PRMT1 inh conf
CCN(CC)CCN1C(=O)c2cccc3cc(N)cc(c23)C1=O,-1,5,25*,2,2,22*
CC(=O)OCC1=C(C(=O)OC(C)(C)C)N2C(=O)[C@@H](NC(=O)Cc3ccccc3)[C@H]2SC1,-4,nt,8,nt,nt,nt
CCC1COC(c2cccn2Cc2ccc(Cl)cc2)=N1 (stereo not drawn),-4,-7,5,-7,-3,nt
O=C(c1nnsc1S(=O)c1ccc(Cl)cc1)N1CCOCC1 (stereo not drawn),17,-8,54*,nt,nt,66*
Cc1ccc(S(=O)(=O)c2nc(S(C)(=O)=O)sc2N2CCC(C)CC2)cc1,-1,nt,28*,1,-9,1
CCOc1ccc(OCc2ccc(C(=O)Nc3ccc(Cl)cn3)o2)cc1,-5,5,1,3,0,nt
NC(=O)c1ccc(NC(=O)COC(=O)/C=C/c2ccc(Br)o2)cc1,-2,nt,36*,-2,nt,5
C/C(=N\NC(=O)C1CC1)c1ccccc1Br,2,nt,1,nt,nt,nt
S=C(NC1CC1)SCc1ccco1,9,nt,48*,-2,nt,12
COc1ccc(S[C@]2(C(=O)N3CCOCC3)CC(=O)N(C(=O)C3CC3)[C@@H]2c2ccc(OC)cc2)cc1,4,nt,36*,nt,nt,27*
CCC(c1nc2ccccc2[nH]1)n1c(C)nc2ccccc21 (stereo not drawn),2,nt,-4,nt,nt,nt
Cc1nc(N)nc2c1CCCC2,0,-1,-2,4,3,nt
Nc1c(C(=O)O)sc2nc(-c3ccccc3)c3c(c12)CCCC3,-4,-10,27*,-2,-6,5
Cc1c(NC(=O)CSCc2ccc(Cl)cc2Cl)cccc1C(=O)O,10,nt,-4,1,7,nt
FC(F)(F)c1nc(=S)c2ccccc2[nH]1,1,-11,33*,nt,nt,25*
COc1ccc(CNC(=O)C(c2ccc(C)o2)N(Cc2cccs2)C(=O)Cc2cccs2)cc1 (stereo not drawn),-1,-4,1,-5,1,nt
NC(=O)c1ccc(-c2ccc(Br)cc2)o1,-5,-2,1,2,-6,nt
Cc1cc(C(=O)CSc2nnc(N)s2)c(C)n1CCc1ccc(Cl)cc1,0,-13,2,-2,1,nt
O=C(NCc1ccccc1)c1ccc2nccnc2c1,13,5,-3,-2,-2,nt
C=CCN1[C@@H](C)[C@H](c2ccccc2)Oc2cccc(NCCc3ccccc3)c2S1(=O)=O,-2,nt,4,nt,nt,nt
COc1ccc(NC(=O)Nc2ccc(F)cc2)c(C)c1,-2,-5,1,-11,20,nt
CCn1c(C)c(P(=O)(N2CCOCC2)N2CCOCC2)c2ccccc21,2,-6,-1,3,-8,nt
C/C(=N/NC(=O)c1ccncc1)c1cc2ccc(O)cc2oc1=O,3,-2,6,-6,1,nt
